By inhibition is commonly meant the drop in the measured response relative to a control, in per cent. The IC50 is the concentration needed to halve the response being measured. One may read the MIC as the least concentration at which growth counts as inhibited.

Among the data in ChEMBL document CHEMBL3576850 (J Nat Prod, 2015) are inhibition, IC50 and MIC values, retold here.

Structures are written as SMILES. In brackets after ≈: the same amount, converted by molar mass. Activity calls are given as the source filed them. The calls are words filed in the database; no cut-off is given here.

For test [1], the target named is Pyruvate kinase PKM (Homo sapiens) (UniProt P14618). The test is described as follows: Inhibition of recombinant his-tagged human pyruvate kinase M2 expressed in Escherichia coli BL-21(DE3) using PEP as substrate at 10 uM after 5 mins by L-LDH coupled assay relative to control. Summed up:
(§1)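 His-tagged human PK isoform in a continuous rabbit muscle L-LDH-coupled assay, read as 340 nm absorbance change. Compounds added from DMSO, final DMSO ≤1%. Three measurements, each in triplicate.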

Test [2] has as its target Pyruvate kinase PKLR (Homo sapiens) (UniProt P30613). Nature of the test: Inhibition of recombinant his-tagged human pyruvate kinase L expressed in Escherichia coli BL-21(DE3) using PEP as substrate at 10 uM after 5 mins by L-LDH coupled assay relative to control. An outline of the steps: as §1
The target in test [3] is Pyruvate kinase PKM (Homo sapiens) (UniProt P14618). Nature of the test: Inhibition of recombinant his-tagged human pyruvate kinase M1 expressed in Escherichia coli BL-21(DE3) using PEP as substrate at 10 uM after 5 mins by L-LDH coupled assay relative to control. Summed up:
as §1

Test [4] addresses Pyruvate kinase PKLR (Homo sapiens) (UniProt P30613). Nature of the test: Inhibition of recombinant his-tagged human pyruvate kinase R expressed in Escherichia coli BL-21(DE3) using PEP as substrate at 10 uM after 5 mins by L-LDH coupled assay relative to control. An outline of the steps: as §1
A short description of test [5]: Inhibition of recombinant his-tagged methicillin-resistant Staphylococcus aureus pyruvate kinase expressed in Escherichia coli BL-21(DE3) using PEP as substrate after 5 mins by L-LDH coupled assay.
Test [6] has as its target Pyruvate kinase PKM (Homo sapiens) (UniProt P14618). Nature of the test: Inhibition of recombinant his-tagged human pyruvate kinase M2 expressed in Escherichia coli BL-21(DE3) using PEP as substrate at 5 uM after 5 mins by L-LDH coupled assay relative to control. An outline of the steps:
as §1

Test [7] addresses Pyruvate kinase PKLR (Homo sapiens) (UniProt P30613). The test is described as follows: Inhibition of recombinant his-tagged human pyruvate kinase L expressed in Escherichia coli BL-21(DE3) using PEP as substrate at 5 uM after 5 mins by L-LDH coupled assay relative to control. An outline of the steps:
as §1

Test [8] shares this target. Nature of the test: Inhibition of recombinant his-tagged human pyruvate kinase R expressed in Escherichia coli BL-21(DE3) using PEP as substrate at 5 uM after 5 mins by L-LDH coupled assay relative to control. Summed up: as §1
Test [9] deals with Pyruvate kinase PKM (Homo sapiens) (UniProt P14618). The test is described as follows: Inhibition of recombinant his-tagged human pyruvate kinase M1 expressed in Escherichia coli BL-21(DE3) using PEP as substrate at 5 uM after 5 mins by L-LDH coupled assay relative to control. An outline of the steps: as §1
Pyruvate kinase PKM (Homo sapiens), sequence (P14618 2-531 limits assumed): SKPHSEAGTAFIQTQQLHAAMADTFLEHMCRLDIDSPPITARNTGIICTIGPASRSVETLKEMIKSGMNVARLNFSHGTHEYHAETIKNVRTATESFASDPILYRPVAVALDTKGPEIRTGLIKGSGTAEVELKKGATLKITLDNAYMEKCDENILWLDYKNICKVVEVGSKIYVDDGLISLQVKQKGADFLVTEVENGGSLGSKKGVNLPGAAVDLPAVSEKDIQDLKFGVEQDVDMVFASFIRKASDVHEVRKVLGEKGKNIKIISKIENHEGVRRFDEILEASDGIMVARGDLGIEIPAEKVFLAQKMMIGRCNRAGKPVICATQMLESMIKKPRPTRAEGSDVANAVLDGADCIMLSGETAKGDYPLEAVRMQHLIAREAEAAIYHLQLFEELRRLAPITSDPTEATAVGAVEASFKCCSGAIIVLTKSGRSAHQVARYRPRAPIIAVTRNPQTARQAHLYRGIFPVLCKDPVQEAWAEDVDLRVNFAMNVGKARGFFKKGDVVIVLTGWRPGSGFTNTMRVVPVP
Test [10] deals with Staphylococcus aureus. The test is described as follows: Antibacterial activity against methicillin-resistant Staphylococcus aureus 252 by 2-fold serial broth microdilution method. The format is functional.
Test [11] has as its system Staphylococcus aureus. Nature of the test: Antibacterial activity against methicillin-susceptible Staphylococcus aureus RN4220 by 2-fold serial broth microdilution method. The test is classed as functional.

Pyruvate kinase PKLR (Homo sapiens), sequence (P30613 whole entry, looked up): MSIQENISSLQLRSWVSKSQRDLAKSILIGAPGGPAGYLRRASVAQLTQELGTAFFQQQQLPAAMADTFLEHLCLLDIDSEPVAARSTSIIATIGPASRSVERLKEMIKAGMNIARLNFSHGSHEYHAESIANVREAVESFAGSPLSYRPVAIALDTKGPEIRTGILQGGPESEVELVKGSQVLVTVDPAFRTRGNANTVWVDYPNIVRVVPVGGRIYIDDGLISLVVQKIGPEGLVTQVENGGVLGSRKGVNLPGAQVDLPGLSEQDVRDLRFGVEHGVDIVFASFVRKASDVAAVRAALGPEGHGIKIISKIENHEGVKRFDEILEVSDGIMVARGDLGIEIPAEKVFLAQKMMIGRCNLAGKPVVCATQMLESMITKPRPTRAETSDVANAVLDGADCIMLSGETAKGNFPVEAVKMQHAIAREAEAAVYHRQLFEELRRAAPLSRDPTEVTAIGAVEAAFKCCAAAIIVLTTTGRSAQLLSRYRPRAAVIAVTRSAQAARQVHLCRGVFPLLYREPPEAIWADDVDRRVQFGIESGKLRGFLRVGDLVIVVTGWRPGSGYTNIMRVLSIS

Turning to `O=C(c1nc(-c2c[nH]c3ccccc23)c[nH]1)c1c[nH]c2ccccc12`, the inhibition entry in test [1], in test [2], in test [3] and in [4] was “inactive” each time.

For the molecule `O=C(c1nc(-c2c[nH]c3c(Cl)cccc23)c[nH]1)c1c[nH]c2c(Cl)cccc12`, the inhibition entry in test [1], in test [2], in test [3] and in [4] was “inactive” throughout. For the same molecule, the IC50 in [5] is 26000 nM.

As to `O=C(c1nc(-c2c[nH]c3cc(I)ccc23)c[nH]1)c1c[nH]c2cc(I)ccc12`, the inhibition in [6] is 0%; in test [7] it was less than 40%; in test [8], less than 40%; in [9], 0%. The IC50 in test [5] amounted to 3.3 nM.

Take `O=C(c1nc(-c2c[nH]c3cc(F)ccc23)c[nH]1)c1c[nH]c2cc(F)ccc12`: the inhibition entry in [1], in test [2], in [3] and in test [4] was “inactive” throughout. The IC50 in [5] was 24 nM.

As for `O=C(c1ncc(-c2c[nH]c3cc(Br)ccc23)[nH]1)c1c[nH]c2cc(Br)ccc12`, the inhibition was 0% in [6], less than 40% in test [7], less than 40% in test [8] and 0% in test [9].

Regarding `O=C(c1nc(-c2c[nH]c3ccc(Br)cc23)c[nH]1)c1c[nH]c2ccc(Br)cc12`, the inhibition in test [6] was 0%; in [7] it was less than 40%; in test [8] it was less than 40%; in [9], 0%. For the same molecule, in test [5], the IC50 was determined as 6.4 nM.

Regarding `O=C(c1nc(-c2c[nH]c3cc(Cl)ccc23)c[nH]1)c1c[nH]c2cc(Cl)ccc12`, the inhibition in test [6] was 0%; in test [7] it was less than 40%; in [8] it was less than 40%; in [9], 0%. For the same molecule, in test [5], the IC50 stood at 1.5 nM.

As for `O=C1NC[C@@H](c2c[nH]c3cc(Br)ccc23)N[C@H]1c1c[nH]c2cc(Br)ccc12` (relative stereo) [CIS-3,4-DIHYDROHAMACANTHIN B], the MIC against Staphylococcus aureus [10] was determined as 12.5 µg/mL (≈ 25.6 µM); in the test with Staphylococcus aureus [11] it was 6.25 µg/mL (≈ 12.8 µM). For the same molecule, the IC50 in [5] worked out at 16 nM.
